By IC50 is commonly meant the concentration that gives 50% inhibition. High values mean a need for much substance, low ones inhibition by little substance.

Structures are written as SMILES. Calls of active or inactive are those of the source. The rule behind the calls is not given here.

Consider 15 compounds from ChEMBL document CHEMBL4765278, “Synthesis of antiplatelet ortho-carbonyl hydroquinones with differential action on platelet aggregation stimulated by collagen or TRAP-6” (Eur J Med Chem, 2020).

Data set [1] has as its system Platelet. The data set is described as follows: Antiplatelet activity in human Platelet assessed as intracellular NADH level at 2 to 20 uM by fluorescence assay. In kind it is functional, cell-based. Particulars: dose 2-20 µM. The method, boiled down:
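NAD(P)H autofluorescence in resting washed platelets, excitation 340 nm and emission 428 nm. Mean ± SEM of n=3.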

The test system of data set [2] is Platelet. Kind of data set: Antiplatelet activity in human Platelet assessed as inhibition of collagen-induced ATP secretion at 2 to 20 uM by Cell Titer-Glo luminescent cell viability assay. It counts as functional, cell-based. The settings on record: dose 2-20 µM. (In general: ATP-based viability assays read luminescence as a measure of living cells.)
Data set [3] can be described thus: Inhibition of TRAP6-induced platelet aggregation in human platelet preincubated for 5 mins followed by 10 uM TRAP6-stimulation and measured after 6 mins by lumi-aggregometric method relative to control. In kind it is functional. The settings on record: time 11 min. The method, boiled down:
(§1)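 Washed platelets (3x10^8/mL) preincubated 5 min with 2 mM CaCl2 plus compound, then challenged at maximal agonist level, 10 μM TRAP-6 or 2 collagen as printed. Transmission followed 6 min and compared with DMSO 0.2% control; n=3.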

Data set [4] deals with Platelet. The data set is described as follows: Antiplatelet activity in human Platelet assessed as inhibition of collagen-induced GP2a/3b activation at 2 to 20 uM by flow cytometric analysis. In kind it is functional, cell-based. The settings on record: dose 2-20 µM.
Data set [5] can be described thus: Selectivity index, ratio of IC50 for inhibition of TRAP6-induced platelet aggregation in human platelet to IC50 for inhibition of collagen-induced platelet aggregation in human platelet. In kind it is functional. Put shortly: (§2)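 Light transmission aggregometry of washed human platelets (3x10^8/mL) preincubated 5 min with 2 mM CaCl2 plus compound (0.2 to 200 μM; DMSO 0.2% vehicle). Aggregation induced by TRAP-6 (5 μM) or collagen (1 μg/mL) and followed 6 min. IC50 from dose-response curves, mean ± SEM of three experiments. S.I. = IC50 TRAP-6/IC50 collagen.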

A short description of data set [6]: Inhibition of collagen-induced platelet aggregation in human platelet preincubated for 5 mins followed by 2 ug/ml collagen-stimulation and measured after 6 mins by lumi-aggregometric method relative to control. In kind it is functional. The settings on record: time 11 min. Put shortly:
as §1

Data set [7] deals with Platelet. Kind of data set: Cytotoxicity against human Platelet assessed as increase in LDH leakage at 200 uM after 10 mins by LDH assay. It counts as cell-based. The method, boiled down:
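Washed platelets (3x10^8/mL) incubated 10 min at 37°C with compound (200 μM), then centrifuged 800 x g for 8 min. Supernatant LDH kit read at 490 nm; 10% Triton X-100 served as positive control.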

For data set [8], the system named is Platelet. The data set is described as follows: Antiplatelet activity in human Platelet assessed as intracellular ATP level at 2 to 20 uM by Cell Titer-Glo luminescent cell viability assay. Particulars: dose 2-20 µM. In kind it is functional, cell-based. The method, boiled down:
(§3)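 Intraplatelet ATP in resting washed human platelets measured by CellTiter-Glo luminescence following the kit instructions. Mean ± SEM of n=3 experiments.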

Data set [9] deals with Platelet. Kind of data set: Antiplatelet activity in human Platelet assessed as ROS production at 2 to 20 uM by DHE staining based flow cytometric analysis. It counts as functional, cell-based. The settings on record: dose 2-20 µM. Put shortly:
(§4)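 Washed human platelets (5x10^7/mL) exposed to compounds with 10 μM dihydroethidium for 20 min at 37°C; ROS read by flow cytometry. Mean ± SEM of three experiments.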
(In general: In flow cytometry, cells or beads pass a laser one at a time.)

A short description of data set [10]: (§5) Inhibition of TRAP6-induced platelet aggregation in human platelet preincubated for 5 mins followed by TRAP6-stimulation and measured after 6 mins by lumi-aggregometric method. It counts as functional, tissue-based. Put shortly:
as §2

Data set [11] concerns Platelet. Described as §5. In kind it is functional, tissue-based. The settings on record: time 11.0 min. Put shortly:
as §2

For data set [12], the system named is Platelet. The data set is described as follows: Antiplatelet activity in human Platelet assessed as inhibition of collagen-induced p-selectin protein expression at 2 to 20 uM by flow cytometric analysis. In kind it is functional, cell-based. The settings on record: dose 2-20 µM.
Data set [13] relates to Platelet. The data set is described as follows: Antiplatelet activity in human Platelet assessed as intracellular calcium level at 2 to 20 uM preincubated for 5 mins and measured for 15 sec by Fluo-3-AM staining based assay. It counts as functional, cell-based. The settings on record: dose 2-20 µM. The method, boiled down: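 Washed platelets (5x10^7/mL) loaded with Fluo-3-AM (0.4 μM) for 30 min at RT, then given vehicle (DMSO 0.2%) or compound for 5 min. Baseline recorded 15 s, then FCCP (1 μM) added and read 60 s more by flow cytometry. Expressed relative to control.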
Background: A change in cytosolic calcium serves as a functional read-out for many receptors and channels.

Data set [14] has as its system Platelet. Kind of data set: Effect on platelet activation in human collagen/TRAP6-inducrd human Platelet assessed as positive subpopulation cells at 2 to 20 uM by annexin V-FITC staining based flow cytometric analysis. Particulars: dose 2-20 µM. It counts as functional, tissue-based. Put shortly: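 Washed platelets (3x10^8/mL) preincubated 5 min with 2 mM CaCl2 plus compound and stimulated with collagen + TRAP-6. Diluted in annexin V binding buffer and stained with annexin V-FITC and anti-CD61-PE for 25 min in the dark; flow cytometry.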

A short description of data set [15]: (§6) Inhibition of collagen-induced platelet aggregation in human platelet preincubated for 5 mins followed by collagen-stimulation and measured after 6 mins by lumi-aggregometric method. It counts as functional, tissue-based. The method, boiled down:
as §2

Data set [16] concerns Platelet. Described as §6. It counts as functional, tissue-based. The settings on record: time 11.0 min. Put shortly: as §2
In data set [17] the test system is Platelet. Kind of data set: Antiplatelet activity in human Platelet assessed as mitochondrial membrane potential loss at 2 to 20 uM by TMRM staining based flow cytometric analysis. It counts as functional, cell-based. Particulars: dose 2-20 µM. Put shortly:
(§7)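 Washed platelets loaded with TMRM (100 nM), then incubated with DMSO 0.2%, compound or FCCP (1 μM) at 37°C for 20 min; ΔΨm by flow cytometry.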

Data set [18] relates to Platelet. The data set is described as follows: Antiplatelet activity in human Platelet assessed as inhibition of TRAP6-induced ATP secretion at 2 to 20 uM by Cell Titer-Glo luminescent cell viability assay. It counts as functional, cell-based. Particulars: dose 2-20 µM.
The test system of data set [19] is Platelet. The data set is described as follows: Antiplatelet activity in human Platelet assessed as mitochondrial membrane potential loss at 20 uM by TMRM staining based flow cytometric analysis. It counts as functional, cell-based. The method, boiled down:
as §7

The subject of data set [20] is Platelet. Kind of data set: Antiplatelet activity in human Platelet assessed as inhibition of TRAP6-induced CD63 expression at 2 to 20 uM by flow cytometric analysis. In kind it is functional, cell-based. Particulars: dose 2-20 µM.
Data set [21] relates to Platelet. Kind of data set: Antiplatelet activity in human Platelet assessed as inhibition of TRAP6-induced GP2a/3b activation at 2 to 20 uM by flow cytometric analysis. It counts as functional, cell-based. Particulars: dose 2-20 µM.
Data set [22] deals with Platelet. Kind of data set: Antiplatelet activity in human Platelet assessed as decrease in intracellular ATP level at 20 uM by Cell Titer-Glo luminescent cell viability assay. In kind it is functional, cell-based. Put shortly: as §3
The test system of data set [23] is Platelet. Kind of data set: Antiplatelet activity in human Platelet assessed as increase in ROS production at 20 uM by DHE staining based flow cytometric analysis. It counts as functional, cell-based. The method, boiled down:
as §4

Data set [24] has as its system Platelet. Kind of data set: Antiplatelet activity in human Platelet assessed as inhibition of TRAP6-induced p-selectin protein expression at 2 to 20 uM by flow cytometric analysis. It counts as functional, cell-based. The settings on record: dose 2-20 µM.

With `O=C1C=CC2(CCCC2)c2c(O)ccc(O)c21`, the outcome in the data set with Platelet [1], in the data set on Platelet [8], with Platelet [9], in the data set on Platelet [13], in the data set with Platelet [14] and with Platelet [17] was inactive. Further, the inhibition result with Platelet [2], in the data set with Platelet [4] and with Platelet [12] was “Active” throughout. The “inhibition (INH)” value in [3] and in [6] was 100% each time. For the same compound, the “Ratio IC50” value in data set [5] is 56.5. The Activity entry in the data set with Platelet [7] is “Non-Toxic”. Moreover, the IC50 in [10] was above 100 µM; in [15], 1.77 µM. In addition, the inhibition entry with Platelet [11] and with Platelet [16] was “Dose-dependent effect” throughout.
On to `CC1C=CC(CO)c2c(O)c3c(c(O)c21)C(=O)C=CC3(C)C` (stereo not given), for which the “Ratio IC50” value in data set [5] was determined as 22.83. The Activity entry in the data set on Platelet [7] is given as “Non-Toxic”. For the same compound, the results for the concentration for half-maximal inhibition (IC50) in data set [10] and in data set [15] were above 100 µM and 4.38 µM, respectively.
For `CC1(C)C=CC(=O)c2c(O)ccc(O)c21` the same measures were 7, “Non-Toxic”, above 100 µM and 14.3 µM.
Take `Cc1c(C)c(O)c2c(c1O)C(=O)C=CC2(C)C`: the “Ratio IC50” value in [5] is recorded as 8.35. In the data set on Platelet [7], the Activity result is recorded as “Non-Toxic”. The IC50 is above 100 µM in data set [10] and 12 µM in data set [15].
As for `CC1C=CC(COC(=O)C2CCCCC2)c2c(O)c3c(c(O)c21)C(=O)C=CC3(C)C` (stereo not given), the Activity result in the data set with Platelet [7] is listed as “Non-Toxic”. Also, the IC50 in data set [10] and in [15] was above 100 µM in each case.
In the case of `CCCCCCCC1=CC(C)(C)c2c(O)ccc(O)c2C1=O`, the Activity entry in the data set on Platelet [7] is given as “Toxic”.
On to `CCC1(CC)C=CC(=O)c2c(O)ccc(O)c21`, for which the “Ratio IC50” value in data set [5] is 0.9. Besides, the Activity entry in the data set on Platelet [7] is on record as “Non-Toxic”. In addition, the IC50 in [10] is 31.9 µM; in data set [15] it was 35.3 µM.
Take `CCCSc1nc(N[C@@H]2C[C@H]2c2ccc(F)c(F)c2)c2nnn([C@@H]3C[C@H](OCCO)[C@@H](O)[C@H]3O)c2n1` [TICAGRELOR]: the “Ratio IC50” value in data set [5] was found to be 2. The values for the IC50 in [10] and in data set [15] were 4 µM and 2 µM, respectively.
Regarding `O=C1C=CC2(CCCC2)c2c(O)c3c(c(O)c21)CC=CC3`, the “Ratio IC50” value in data set [5] was found to be 3.92. Moreover, in the data set with Platelet [7], the Activity entry is “Non-Toxic”. Also, the IC50 was above 100 µM in data set [10] and 25.5 µM in [15].
With `CCCCCC1=CC(C)(C)c2c(O)ccc(O)c2C1=O`, the Activity entry with Platelet [7] is listed as “Toxic”.
Take `CCC1(CC)C=CC(=O)c2c(O)c3c(c(O)c21)CC=CC3`: the result in the data set with Platelet [1], in the data set with Platelet [13] and in the data set on Platelet [14] was inactive. The inhibition result with Platelet [18], in the data set with Platelet [20], in the data set with Platelet [21] and in the data set with Platelet [24] was “Active” in each case. For the same compound, the “inhibition (INH)” value in [3] and in data set [6] was 100% each time. Also, the outcome with Platelet [19], in the data set with Platelet [22] and with Platelet [23] was Active. Moreover, the “Ratio IC50” value in data set [5] came to 0.69. Also, the Activity result in the data set with Platelet [7] is given as “Non-Toxic”. Also, the IC50 was found to be 11.9 µM in data set [10] and 17.1 µM in data set [15]. In addition, the inhibition entry with Platelet [11] and in the data set with Platelet [16] was “Dose-dependent effect” in each case.
For the compound `CC1(C)C=CC(=O)c2c(O)c3c(c(O)c21)CC=CC3`, in data set [5], the “Ratio IC50” value was found to be 4.86. In the data set with Platelet [7], the Activity entry was “Non-Toxic”. Also, the IC50 in data set [10] is above 100 µM; in data set [15], 20.6 µM.
In the case of `CCCCCCC1=CC(C)(C)c2c(O)ccc(O)c2C1=O`, the Activity result in the data set with Platelet [7] is given as “Toxic”.
Regarding `CC1C=CC(CO)c2c(O)c3c(c(O)c21)C(C)(C)C=CC3=O` (stereo not given), in [5], the “Ratio IC50” value turned out to be 1.37. The Activity result in the data set with Platelet [7] is “Non-Toxic”. Moreover, the results for the IC50 in data set [10] and in [15] were 15.8 µM and 11.5 µM, respectively.
Consider `CC1C=CC(COC(=O)C2CCCCC2)c2c(O)c3c(c(O)c21)C(C)(C)C=CC3=O` (stereo not given), for which, in the data set on Platelet [7], the Activity result is recorded as “Non-Toxic”. For the same compound, the IC50 in [10] and in data set [15] was above 100 µM in each case.
